Drawing on ChEMBL document CHEMBL5036324 (J Med Chem, 2021), this text covers Activity, MTD and solubility for two compounds.

As a reminder, the MTD is the highest dose tested that stayed within the study's limit of toxicity. In general, solubility refers to the dissolved amount per volume that the medium holds. Low readings indicate little dissolved substance, high ones much dissolved substance.

In brackets after ≈: the same amount, converted by molar mass. Activity calls are given as the source filed them. The calls are words filed in the database; no cut-off is given here.

For series [1], the target named is T1, Toll-like receptor 7 (Homo sapiens) (UniProt Q9NYK1).
T1 sequence (whole entry): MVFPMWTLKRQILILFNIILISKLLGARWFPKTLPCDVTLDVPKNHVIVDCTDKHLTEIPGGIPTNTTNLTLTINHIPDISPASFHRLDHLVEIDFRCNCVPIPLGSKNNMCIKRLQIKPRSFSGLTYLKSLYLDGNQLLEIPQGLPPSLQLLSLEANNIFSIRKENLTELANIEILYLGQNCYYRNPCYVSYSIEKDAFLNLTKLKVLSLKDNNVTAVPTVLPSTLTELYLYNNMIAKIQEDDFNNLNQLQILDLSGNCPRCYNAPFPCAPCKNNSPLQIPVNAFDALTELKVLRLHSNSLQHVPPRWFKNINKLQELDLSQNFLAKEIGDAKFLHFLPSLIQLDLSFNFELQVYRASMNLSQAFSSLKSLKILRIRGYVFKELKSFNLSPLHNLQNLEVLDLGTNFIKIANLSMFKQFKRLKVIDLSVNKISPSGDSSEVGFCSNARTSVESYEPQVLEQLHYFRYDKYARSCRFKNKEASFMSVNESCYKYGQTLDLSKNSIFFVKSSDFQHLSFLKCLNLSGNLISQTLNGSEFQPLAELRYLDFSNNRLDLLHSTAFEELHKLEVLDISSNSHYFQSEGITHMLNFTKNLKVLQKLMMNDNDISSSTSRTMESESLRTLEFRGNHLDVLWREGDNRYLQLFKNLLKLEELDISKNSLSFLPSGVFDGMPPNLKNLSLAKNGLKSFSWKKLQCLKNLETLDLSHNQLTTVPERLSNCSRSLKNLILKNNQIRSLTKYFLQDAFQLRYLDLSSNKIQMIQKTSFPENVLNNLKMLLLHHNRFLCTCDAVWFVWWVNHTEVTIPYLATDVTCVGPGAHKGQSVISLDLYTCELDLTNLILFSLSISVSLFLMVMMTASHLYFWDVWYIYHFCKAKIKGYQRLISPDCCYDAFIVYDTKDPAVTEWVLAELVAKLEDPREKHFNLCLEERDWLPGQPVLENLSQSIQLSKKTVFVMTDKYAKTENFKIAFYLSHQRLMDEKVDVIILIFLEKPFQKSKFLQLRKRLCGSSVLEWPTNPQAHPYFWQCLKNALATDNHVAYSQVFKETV
In words: Agonist activity at human TLR7 expressed in HEK-Blue hTLR7 cells assessed as activation of NFkappaB incubated for 6 to 16 hrs by SEAP reporter gene based assay. The format is cell-based. To be noted: filed as agonist, time 6-16 hrs. The essentials: (§1)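 HEK293-derived SEAP reporter cells stably expressing the matching human TLR (2, 3, 4, 7, 8 or 9), kept under selection antibiotics. SEAP is driven by an NF-κB/AP-1-inducible promoter. HEK-Blue Null2-k (no TLR7/8) serves as the parental line. Cells were given escalating concentrations of stimuli for 6−16 h, then SEAP was read with HEK-Blue detection at 620 nm.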
On the technique in general: Reporter assays use an easily measured gene product as a stand-in for the process of interest.

Series [2] addresses Toll-like receptor 2 (Homo sapiens) (UniProt O60603). Put plainly: Agonist activity at human TLR2 expressed in HEK-Blue hTLR2 cells assessed as activation of NFkappaB incubated for 6 to 16 hrs by SEAP reporter gene based assay. To be noted: time 6-16 hrs. The format is cell-based. The essentials: as §1
Series [3] concerns the target T2, Toll-like receptor 9 (Homo sapiens) (UniProt Q9NR96).
T2 sequence (whole entry): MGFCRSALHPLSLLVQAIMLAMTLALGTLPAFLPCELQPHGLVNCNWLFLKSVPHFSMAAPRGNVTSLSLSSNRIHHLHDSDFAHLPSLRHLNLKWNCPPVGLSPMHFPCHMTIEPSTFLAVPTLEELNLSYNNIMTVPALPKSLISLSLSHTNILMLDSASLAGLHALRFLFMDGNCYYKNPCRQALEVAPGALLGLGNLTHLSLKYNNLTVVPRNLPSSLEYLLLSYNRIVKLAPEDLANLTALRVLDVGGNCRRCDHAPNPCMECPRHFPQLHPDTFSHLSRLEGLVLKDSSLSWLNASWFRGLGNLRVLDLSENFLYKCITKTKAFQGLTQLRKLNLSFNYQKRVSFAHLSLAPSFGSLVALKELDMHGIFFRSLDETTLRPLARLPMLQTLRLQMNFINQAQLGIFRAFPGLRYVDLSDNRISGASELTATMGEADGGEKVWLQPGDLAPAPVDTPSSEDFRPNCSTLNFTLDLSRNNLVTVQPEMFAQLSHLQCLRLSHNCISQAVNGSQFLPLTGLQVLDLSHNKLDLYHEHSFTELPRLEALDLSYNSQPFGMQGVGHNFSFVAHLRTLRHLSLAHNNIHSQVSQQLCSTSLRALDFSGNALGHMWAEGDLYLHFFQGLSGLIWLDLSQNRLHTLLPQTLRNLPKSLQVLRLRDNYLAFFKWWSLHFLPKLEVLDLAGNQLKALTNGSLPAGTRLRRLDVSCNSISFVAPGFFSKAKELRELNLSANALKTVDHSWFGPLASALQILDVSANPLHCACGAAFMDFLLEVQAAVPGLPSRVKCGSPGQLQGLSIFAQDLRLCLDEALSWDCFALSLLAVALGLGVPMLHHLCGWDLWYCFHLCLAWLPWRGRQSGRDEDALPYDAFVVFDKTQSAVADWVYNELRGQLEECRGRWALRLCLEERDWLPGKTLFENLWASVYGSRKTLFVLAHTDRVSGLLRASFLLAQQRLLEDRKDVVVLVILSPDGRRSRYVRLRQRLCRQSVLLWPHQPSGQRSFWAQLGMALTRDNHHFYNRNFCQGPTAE
In words: Agonist activity at human TLR9 expressed in HEK-Blue hTLR9 cells assessed as activation of NFkappaB incubated for 6 to 16 hrs by SEAP reporter gene based assay. The format is cell-based. To be noted: time 6-16 hrs. The method in brief:
as §1

Series [4] deals with TLR7 and TLR8 (Homo sapiens) (UniProt Q9NYK1+Q9NR97). In words: Agonist activity at human TLR7/8 expressed in human PBMC cells assessed as induction of VEGF secretion incubated for 12 hrs by multiplexed immunoassay. The format is cell-based. To be noted: filed as agonist. The essentials:
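Healthy-volunteer PBMCs from a single donor were isolated by Ficoll−Hypaque gradient and plated at 2.0 × 10⁶ cells/mL. They were stimulated for 12 h with escalating compound concentrations. Supernatants were assayed in duplicate on a 41-analyte magnetic bead cytokine/chemokine panel read by Luminex. EC_max is the concentration giving maximal cytokine induction.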

The nature of series [5]: Acute toxicity in BALB/c mouse assessed as body weight loss at 60 mg/kg, ip administered as single dose relative to control. To be noted: in vivo. Type of series: organism-based.
Series [6] can be described thus: Acute toxicity in BALB/c mouse assessed as maximum tolerated dose. To be noted: in vivo.
Series [7] in a line: Subacute toxicity in BALB/c mouse assessed as pathological changes in heart at 15 mg/kg, ip administered as single dose by H and E staining based microscopic analysis. Type of series: organism-based. To be noted: in vivo. The method in brief: (§2)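 Subacute toxicity study in BALB/c mice given ip TLR7/8 agonist. Tissues from treated and control mice were examined by hematoxylin and eosin staining.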

Series [8] can be described thus: Subacute toxicity in BALB/c mouse assessed as pathological changes in spleen at 15 mg/kg, ip administered as single dose by H and E staining based microscopic analysis. The format is organism-based. To be noted: in vivo. The method in brief: as §2
Series [9] in a line: Subacute toxicity in BALB/c mouse assessed as pathological changes in lung at 15 mg/kg, ip administered as single dose by H and E staining based microscopic analysis. The format is organism-based. To be noted: in vivo. The method in brief: as §2
Series [10] can be described thus: Aqueous solubility of compound. Type of series: physicochemical.

Sequence of Toll-like receptor 2 (Homo sapiens) (O60603 whole entry): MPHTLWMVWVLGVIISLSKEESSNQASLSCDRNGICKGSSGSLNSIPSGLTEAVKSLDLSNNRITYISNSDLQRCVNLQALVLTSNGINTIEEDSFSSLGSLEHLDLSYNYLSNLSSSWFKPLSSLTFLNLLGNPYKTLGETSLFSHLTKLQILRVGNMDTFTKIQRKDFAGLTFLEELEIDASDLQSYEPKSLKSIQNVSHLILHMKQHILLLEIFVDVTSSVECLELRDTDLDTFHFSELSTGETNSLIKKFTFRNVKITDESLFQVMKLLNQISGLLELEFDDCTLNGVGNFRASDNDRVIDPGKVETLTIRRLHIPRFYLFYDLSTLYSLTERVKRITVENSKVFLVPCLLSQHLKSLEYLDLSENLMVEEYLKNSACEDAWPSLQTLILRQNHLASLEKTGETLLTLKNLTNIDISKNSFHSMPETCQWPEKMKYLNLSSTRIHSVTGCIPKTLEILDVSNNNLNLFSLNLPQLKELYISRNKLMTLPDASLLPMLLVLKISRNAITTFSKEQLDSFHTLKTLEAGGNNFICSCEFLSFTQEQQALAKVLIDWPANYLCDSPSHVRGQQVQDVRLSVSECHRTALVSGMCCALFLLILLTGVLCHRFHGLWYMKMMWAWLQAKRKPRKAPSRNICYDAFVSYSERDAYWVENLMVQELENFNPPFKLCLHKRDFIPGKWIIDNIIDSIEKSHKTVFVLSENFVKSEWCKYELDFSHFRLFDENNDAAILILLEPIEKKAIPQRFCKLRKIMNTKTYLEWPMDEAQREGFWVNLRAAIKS
Sequence of TLR7 and TLR8 (Homo sapiens) (Q9NR97 whole entry, looked up, one chain of several): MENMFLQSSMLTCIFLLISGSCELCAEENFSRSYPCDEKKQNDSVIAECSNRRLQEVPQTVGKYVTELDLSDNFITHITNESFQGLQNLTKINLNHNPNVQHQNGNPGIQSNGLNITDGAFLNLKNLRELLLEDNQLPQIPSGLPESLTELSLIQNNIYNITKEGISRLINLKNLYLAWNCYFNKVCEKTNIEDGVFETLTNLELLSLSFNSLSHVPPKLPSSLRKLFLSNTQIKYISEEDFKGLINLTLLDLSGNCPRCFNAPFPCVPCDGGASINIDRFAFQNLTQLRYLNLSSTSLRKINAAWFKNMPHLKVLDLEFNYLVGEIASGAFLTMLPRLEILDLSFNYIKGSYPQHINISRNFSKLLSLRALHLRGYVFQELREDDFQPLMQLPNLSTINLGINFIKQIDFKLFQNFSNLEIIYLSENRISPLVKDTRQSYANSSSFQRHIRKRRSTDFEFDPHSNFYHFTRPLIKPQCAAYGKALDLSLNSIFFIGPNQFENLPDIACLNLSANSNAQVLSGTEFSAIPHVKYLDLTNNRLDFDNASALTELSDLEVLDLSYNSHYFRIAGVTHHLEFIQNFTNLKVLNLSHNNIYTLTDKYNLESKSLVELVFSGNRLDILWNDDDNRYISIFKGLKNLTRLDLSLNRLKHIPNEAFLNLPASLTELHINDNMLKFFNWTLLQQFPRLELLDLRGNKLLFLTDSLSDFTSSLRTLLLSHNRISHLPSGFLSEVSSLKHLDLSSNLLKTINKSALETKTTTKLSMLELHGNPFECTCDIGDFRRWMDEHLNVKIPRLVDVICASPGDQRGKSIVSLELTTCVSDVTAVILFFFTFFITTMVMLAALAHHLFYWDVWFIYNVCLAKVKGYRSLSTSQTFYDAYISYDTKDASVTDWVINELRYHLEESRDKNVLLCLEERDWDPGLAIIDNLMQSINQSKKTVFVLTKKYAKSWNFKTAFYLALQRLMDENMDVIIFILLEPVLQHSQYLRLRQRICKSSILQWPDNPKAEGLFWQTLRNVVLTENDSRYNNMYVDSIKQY

Consider `CCCCNc1nc(N)nc2ccc(Cc3ccc(CN(C)C)cc3)nc12`, for which the result in series [1] and in series [4] was Active. For the same compound, the result in series [2] and in series [3] was inactive. Moreover, the Activity was 17.6% in [5], “Non-Toxic” in [7], “Non-Toxic” in series [8] and “Non-Toxic” in [9]. The maximal tolerated dose (MTD) in [6] was determined as 30 mg/kg. This compound also gave a solubility in [10] of 45 µg/mL (≈ 123 µM).
With `COCCNc1nc(N)nc2ccc(Cc3ccc(CN(C)C)cc3)nc12`, the result in [1] and in series [4] was Active. For the same compound, the outcome in series [2] and in series [3] was inactive. In addition, the Activity is 15.3% in series [5], “Non-Toxic” in [7], “Non-Toxic” in series [8] and “Non-Toxic” in series [9]. Moreover, the maximum tolerated dose (MTD) in series [6] was found to be 45 mg/kg. Further, the solubility in series [10] amounted to 1030 µg/mL (≈ 2810 µM).
